Drawing on ChEMBL document CHEMBL1152556, “Omega-conotoxin GVIA mimetics based on an anthranilamide core: effect of variation in ammonium side chain lengths and incorporation of fluorine” (Bioorg Med Chem, 2009), this text covers EC50 for 14 molecules.

pEC50: −log10 of the molar value.

The term pEC50 denotes the negative decadic logarithm of the EC50, by convention in mol/L.

Sequence of Voltage-dependent N-type calcium channel subunit alpha-1B (Q02294 whole entry): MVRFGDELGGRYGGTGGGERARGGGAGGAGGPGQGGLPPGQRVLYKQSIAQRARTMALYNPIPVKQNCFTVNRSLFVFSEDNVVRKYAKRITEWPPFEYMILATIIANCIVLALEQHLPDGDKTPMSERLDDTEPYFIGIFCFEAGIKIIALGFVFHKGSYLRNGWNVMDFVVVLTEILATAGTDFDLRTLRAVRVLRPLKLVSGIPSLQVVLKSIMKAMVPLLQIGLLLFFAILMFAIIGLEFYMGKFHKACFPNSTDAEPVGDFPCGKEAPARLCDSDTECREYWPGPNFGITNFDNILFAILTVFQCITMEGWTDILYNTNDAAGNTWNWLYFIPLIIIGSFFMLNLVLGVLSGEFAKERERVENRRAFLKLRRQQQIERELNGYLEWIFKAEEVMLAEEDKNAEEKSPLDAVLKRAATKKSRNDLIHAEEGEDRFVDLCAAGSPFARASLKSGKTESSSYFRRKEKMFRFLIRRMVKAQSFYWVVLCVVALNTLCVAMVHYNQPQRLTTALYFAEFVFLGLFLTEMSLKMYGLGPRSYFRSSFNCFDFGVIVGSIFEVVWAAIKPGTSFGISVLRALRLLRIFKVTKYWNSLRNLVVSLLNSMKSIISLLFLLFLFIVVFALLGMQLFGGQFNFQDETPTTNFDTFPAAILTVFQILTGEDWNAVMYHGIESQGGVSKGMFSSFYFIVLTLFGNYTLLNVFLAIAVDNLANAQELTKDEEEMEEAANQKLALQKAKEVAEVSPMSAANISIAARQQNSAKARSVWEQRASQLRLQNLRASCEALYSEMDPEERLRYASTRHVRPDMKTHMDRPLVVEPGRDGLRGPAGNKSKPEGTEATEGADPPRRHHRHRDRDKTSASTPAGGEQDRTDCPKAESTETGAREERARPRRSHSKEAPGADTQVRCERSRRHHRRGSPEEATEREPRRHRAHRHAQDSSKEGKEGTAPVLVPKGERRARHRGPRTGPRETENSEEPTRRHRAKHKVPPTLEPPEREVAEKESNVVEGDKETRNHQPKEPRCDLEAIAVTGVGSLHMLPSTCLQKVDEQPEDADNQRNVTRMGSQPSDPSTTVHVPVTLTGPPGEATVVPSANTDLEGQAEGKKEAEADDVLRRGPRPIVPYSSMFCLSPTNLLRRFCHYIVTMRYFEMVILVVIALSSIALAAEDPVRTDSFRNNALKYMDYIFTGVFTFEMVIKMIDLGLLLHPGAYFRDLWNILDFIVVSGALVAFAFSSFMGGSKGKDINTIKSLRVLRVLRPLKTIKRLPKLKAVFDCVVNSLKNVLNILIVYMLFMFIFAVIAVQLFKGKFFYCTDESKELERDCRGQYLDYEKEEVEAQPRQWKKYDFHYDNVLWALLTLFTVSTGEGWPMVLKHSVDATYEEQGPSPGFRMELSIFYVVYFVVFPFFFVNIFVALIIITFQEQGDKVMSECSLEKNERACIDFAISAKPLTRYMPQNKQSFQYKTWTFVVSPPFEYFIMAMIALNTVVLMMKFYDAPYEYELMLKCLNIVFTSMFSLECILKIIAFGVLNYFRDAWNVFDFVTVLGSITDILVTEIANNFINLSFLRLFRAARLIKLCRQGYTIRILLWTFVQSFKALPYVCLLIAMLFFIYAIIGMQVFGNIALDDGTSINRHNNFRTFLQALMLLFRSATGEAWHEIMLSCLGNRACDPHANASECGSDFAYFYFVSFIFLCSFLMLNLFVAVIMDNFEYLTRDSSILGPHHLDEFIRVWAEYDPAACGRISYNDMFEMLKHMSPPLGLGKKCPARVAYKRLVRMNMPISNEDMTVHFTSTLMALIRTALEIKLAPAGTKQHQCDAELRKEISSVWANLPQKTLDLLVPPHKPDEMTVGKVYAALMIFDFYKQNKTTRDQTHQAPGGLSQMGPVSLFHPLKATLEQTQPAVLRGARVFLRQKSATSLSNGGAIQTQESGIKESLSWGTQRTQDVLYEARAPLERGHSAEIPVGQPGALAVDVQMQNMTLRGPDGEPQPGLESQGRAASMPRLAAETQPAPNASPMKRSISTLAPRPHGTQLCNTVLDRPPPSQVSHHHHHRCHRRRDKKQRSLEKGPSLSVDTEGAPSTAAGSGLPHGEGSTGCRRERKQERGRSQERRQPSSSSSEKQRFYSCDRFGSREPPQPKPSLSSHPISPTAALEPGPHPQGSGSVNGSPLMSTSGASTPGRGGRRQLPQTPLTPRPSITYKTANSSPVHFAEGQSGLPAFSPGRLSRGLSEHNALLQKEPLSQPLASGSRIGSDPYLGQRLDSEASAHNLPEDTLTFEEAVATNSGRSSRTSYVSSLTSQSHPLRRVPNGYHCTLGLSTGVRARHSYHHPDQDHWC

The first assay addresses Voltage-dependent N-type calcium channel subunit alpha-1B (Rattus norvegicus, UniProt Q02294). Kind of assay: Displacement of [125I]GVIA from Cav2.2 channel in rat brain by scintillation counting. The assay is classed as tissue-based.
Conditions: not given; call rule not given here
In short, it runs like this: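 Radioligand displacement run in triplicate at room temperature on crude rat brain membrane (8 lg per well, added last) with 125I-GVIA tracer. Buffer: 20 mM HEPES, 75 mM NaCl, 0.2 mM EDTA, 0.2 mM EGTA, leupeptin, aprotinin, 0.1% BSA, pH 7.4. Shaken 1 h, then filtered on PEI-soaked glass fibre and washed with HEPES/125 mM NaCl, pH 7.4. Filter-bound counts read.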
Background: Displacement assays read how much labelled ligand stays bound in the presence of the test substance.
Regarding `NCCCCCCCC(=O)Nc1ccc(OCCCN)cc1C(=O)Nc1ccc(Oc2ccc(O)cc2)cc1`, the EC50 entry is “Not Active”.

Consider `NCCCCCCCC(=O)Nc1ccc(OCCCN)cc1C(=O)Nc1ccc(Oc2ccc(F)cc2)cc1`, for which the EC50 result is reported as “Not Active”.

The same assay, now with this note: read-out: EC50.
`NC(N)=NCCCCCC(=O)Nc1ccc(OCCCN=C(N)N)cc1C(=O)Nc1ccc(Oc2ccccc2)cc1`: the negative logarithm of the EC50 (pEC50) was 4.80.

As for `NCCCCCC(=O)Nc1ccc(OCCCN)cc1C(=O)Nc1ccc(Oc2ccccc2)cc1`, the negative-log EC50 (pEC50) is 3.97.

`NC(N)=NCCCCCCCC(=O)Nc1ccc(OCCCN=C(N)N)cc1C(=O)Nc1ccc(Oc2ccc(F)cc2)cc1`: the pEC50 was 5.22.

Regarding `NC(N)=NCCCCCCCC(=O)Nc1ccc(OCCCCN=C(N)N)cc1C(=O)Nc1ccc(Oc2ccccc2)cc1`, the pEC50 is 4.82.

Consider `NC(N)=NCCCCC(=O)Nc1ccc(OCCCN=C(N)N)cc1C(=O)Nc1ccc(Oc2ccccc2)cc1`, for which the negative-log EC50 (pEC50) is 3.94.

As to `NC(N)=NCCCCCCCC(=O)Nc1ccc(OCCCN=C(N)N)cc1C(=O)Nc1ccc(Oc2ccccc2)cc1`, the pEC50 is 4.89.

In the case of `NC(N)=NCCCCCCCC(=O)Nc1ccc(OCCCN=C(N)N)cc1C(=O)Nc1ccc(Oc2ccc(O)cc2)cc1`, the pEC50 was 4.80.

`NCCCCCCCC(=O)Nc1ccc(OCCCCN)cc1C(=O)Nc1ccc(Oc2ccccc2)cc1`: the negative-log EC50 (pEC50) was 4.05.

For the molecule `NCCCCCC(=O)Nc1ccc(OCCCCN)cc1C(=O)Nc1ccc(Oc2ccccc2)cc1`, the pEC50 was 4.00.

With `NCCCCC(=O)Nc1ccc(OCCCN)cc1C(=O)Nc1ccc(Oc2ccccc2)cc1`, the pEC50 was 4.11.

For the molecule `NC(N)=NCCCCCC(=O)Nc1ccc(OCCCCN=C(N)N)cc1C(=O)Nc1ccc(Oc2ccccc2)cc1`, the negative logarithm of the EC50 (pEC50) was 4.77.

In the case of `NCCCCCCCC(=O)Nc1ccc(OCCCN)cc1C(=O)Nc1ccc(Oc2ccccc2)cc1`, the pEC50 is 4.14.
